Assay [1] deals with T1, 3-hydroxy-3-methylglutaryl-coenzyme A reductase (Homo sapiens) (UniProt P04035).
T1 sequence (whole entry): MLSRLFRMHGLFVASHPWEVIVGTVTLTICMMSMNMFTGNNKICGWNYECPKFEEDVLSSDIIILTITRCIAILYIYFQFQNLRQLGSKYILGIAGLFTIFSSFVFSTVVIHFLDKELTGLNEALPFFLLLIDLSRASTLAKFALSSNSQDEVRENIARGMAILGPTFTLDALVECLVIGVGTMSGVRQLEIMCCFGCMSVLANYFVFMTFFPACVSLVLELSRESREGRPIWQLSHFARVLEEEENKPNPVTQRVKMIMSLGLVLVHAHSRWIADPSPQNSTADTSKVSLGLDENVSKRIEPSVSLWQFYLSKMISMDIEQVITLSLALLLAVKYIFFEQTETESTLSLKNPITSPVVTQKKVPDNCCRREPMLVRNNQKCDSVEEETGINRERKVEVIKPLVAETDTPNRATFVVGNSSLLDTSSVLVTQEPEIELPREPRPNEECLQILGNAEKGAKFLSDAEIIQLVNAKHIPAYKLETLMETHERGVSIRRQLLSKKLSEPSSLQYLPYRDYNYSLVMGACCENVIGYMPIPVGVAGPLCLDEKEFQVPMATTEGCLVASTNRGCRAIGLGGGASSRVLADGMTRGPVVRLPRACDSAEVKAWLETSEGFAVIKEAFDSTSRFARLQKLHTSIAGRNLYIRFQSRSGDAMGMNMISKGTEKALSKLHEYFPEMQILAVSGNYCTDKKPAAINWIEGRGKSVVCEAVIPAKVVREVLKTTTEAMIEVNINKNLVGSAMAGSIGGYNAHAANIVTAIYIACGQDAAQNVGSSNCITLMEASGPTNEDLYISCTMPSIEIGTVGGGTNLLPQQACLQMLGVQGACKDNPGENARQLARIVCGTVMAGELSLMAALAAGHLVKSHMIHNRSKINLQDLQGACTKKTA
Nature of the assay: % control of HMG-CoA reductase activity in CHO-K1 cells at a concentration of 0.25 uM. The class given is cell-based. To be noted: Cricetulus griseus. In a few lines:
(§1)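 CHO-K1 cells were exposed to the sterol at 0.0–2.5 μM. HMG-CoA reductase specific activity was measured in pmol min⁻¹ mg⁻¹ protein and expressed as % of the activity in sterol-free control cells. Assays were run in triplicate, with variation given as SD.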

Assay [2] concerns the target T1, 3-hydroxy-3-methylglutaryl-coenzyme A reductase (Homo sapiens). Nature of the assay: % control of HMG-CoA reductase activity in CHO-K1 cells at a concentration of 0.5 uM. The class given is cell-based. To be noted: Cricetulus griseus. Summed up: as §1
Assay [3] has the same target. Briefly: % control of HMG-CoA reductase activity in CHO-K1 cells at a concentration of 1.0 uM. The class given is cell-based. To be noted: Cricetulus griseus. In a few lines:
as §1

The target is the same in assay [4]. Briefly: % control of HMG-CoA reductase activity in CHO-K1 cells at a concentration of 2.5 uM. It is filed as cell-based. To be noted: Cricetulus griseus. In a few lines:
as §1

Assay [5] has as its target 3-hydroxy-3-methylglutaryl-coenzyme A reductase (Cricetulus griseus) (UniProt P00347). Briefly: % control of HMG-CoA reductase activity in CHO-K1 cells at a concentration of 0.0 uM.
The target is the same in assay [6]. Nature of the assay: % control of HMG-CoA reductase activity in CHO-K1 cells at a concentration of 0.1 uM.

Chain of 3-hydroxy-3-methylglutaryl-coenzyme A reductase (Cricetulus griseus) (P00347 whole entry, looked up): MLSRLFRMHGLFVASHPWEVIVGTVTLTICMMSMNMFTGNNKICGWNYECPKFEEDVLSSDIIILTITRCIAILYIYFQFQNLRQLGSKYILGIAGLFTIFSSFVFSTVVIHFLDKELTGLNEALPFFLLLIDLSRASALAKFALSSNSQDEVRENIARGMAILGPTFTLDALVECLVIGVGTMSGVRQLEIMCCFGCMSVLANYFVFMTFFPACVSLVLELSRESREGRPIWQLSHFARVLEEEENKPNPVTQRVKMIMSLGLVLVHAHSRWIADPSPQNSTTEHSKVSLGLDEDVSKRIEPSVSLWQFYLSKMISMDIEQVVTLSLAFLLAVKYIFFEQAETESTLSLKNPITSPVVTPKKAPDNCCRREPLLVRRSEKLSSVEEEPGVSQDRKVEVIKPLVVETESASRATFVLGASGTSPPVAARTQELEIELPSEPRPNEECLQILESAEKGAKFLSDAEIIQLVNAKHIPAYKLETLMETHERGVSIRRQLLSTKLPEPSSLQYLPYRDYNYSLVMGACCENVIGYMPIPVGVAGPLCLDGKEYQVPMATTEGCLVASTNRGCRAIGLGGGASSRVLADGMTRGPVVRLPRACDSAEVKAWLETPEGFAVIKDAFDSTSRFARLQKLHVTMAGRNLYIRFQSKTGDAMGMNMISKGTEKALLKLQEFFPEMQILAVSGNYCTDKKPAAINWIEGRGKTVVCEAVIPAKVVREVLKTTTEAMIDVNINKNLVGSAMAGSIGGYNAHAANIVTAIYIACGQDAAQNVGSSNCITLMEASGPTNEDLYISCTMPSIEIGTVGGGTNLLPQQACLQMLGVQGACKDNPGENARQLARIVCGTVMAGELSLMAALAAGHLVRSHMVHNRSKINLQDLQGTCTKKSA

For `C[C@H](CCCC(C)(C)O)C1CC(=O)C2=C3CCC4CC(O)CCC4(C)C3CCC21C` (some centres not stated), the Control was determined as 33.5% in assay [1]; 32.2% in assay [2]; 34.2% in assay [3]; 21.5% in assay [4]; 100% in assay [5]; 63.4% in assay [6].
Consider `CC(C)CCC[C@@H](C)[C@H]1CC(=O)C2=C3CC[C@H]4C[C@@H](O)CC[C@]4(C)[C@H]3CC[C@@]21C`, for which the Control in assay [1] is 52.1%; in assay [2], 42.2%; in assay [3], 35.8%; in assay [4], 24.4%; in assay [5] it was 100%; in assay [6] it was 61.9%.

The values are drawn from ChEMBL document CHEMBL1125384, “Inhibitors of sterol synthesis. 3 beta,25-dihydroxy-5 alpha-cholest-8(14)-en-15-one, an active metabolite of 3 beta-hydroxy-5 alpha-cholest-8(14)-en-15-one” (J Med Chem, 1992).
